The record followed here is ChEMBL document CHEMBL1158348, “Aroylpropionic acid based 2,5-disubstituted-1,3,4-oxadiazoles: synthesis and their anti-inflammatory and analgesic activities” (Eur J Med Chem, 2009).

Data set [1] concerns Rattus norvegicus. In words: Antiinflammatory activity in po dosed Wistar rat assessed as inhibition of carrageenan-induced paw odema at dose equivalent to 20 mg/kg of ibuprofen pretreated 30 mins pre-carrageenan challenge measured after 2 hrs. In kind it is functional. The method, boiled down:
(§1)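 Rats 150–200 g, groups of six. Drug given orally as a suspension in 0.5% w/v aqueous sodium CMC; control group untreated. 30 min later, 0.1 mL of 1% carrageenan injected sub-plantar into the left hind paw. Paw volume measured by plethysmometer before treatment (V0) and at intervals (Vt). Inhibition computed from (Vt−V0) of treated vs control. Values are mean ± S.E.M.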
For orientation: The carrageenan paw model is a standard test of acute inflammation.

Data set [2] deals with Rattus norvegicus. The data set is described as follows: Antiinflammatory activity in po dosed Wistar rat assessed as inhibition of carrageenan-induced paw odema at dose equivalent to 20 mg/kg of ibuprofen pretreated 30 mins pre-carrageenan challenge measured after 3 hrs. The class given is functional. The method, boiled down:
as §1

Data set [3] has as its system Mus musculus. In words: Analgesic activity in po dosed Swiss albino mouse assessed as inhibition of acetic acid-induced writhing response at dose equivalent to 20 mg/kg of ibuprofen pretreated 3 hrs before acetic acid challenge. Also noted: scale not given: the % may be the effect or the level left. The class given is functional. The method, boiled down:
(§2)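 Mice 25–30 g of either sex, groups of six. Drug given orally as a suspension in 0.5% w/v aqueous sodium CMC, 3 h before 1% v/v acetic acid i.p. at 1 mL per 100 g body weight. Writhings counted over 10 min. Protection (%) = 100 − (test/control writhings × 100). Values are mean ± S.E.M., with ANOVA then t-test.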

Data set [4] relates to Rattus norvegicus. In words: Gastrointestinal toxicity in po dosed Wistar rat assessed ulcer index at dose equivalent to 60 mg/kg of ibuprofen after 17 hrs. The class given is organism-based. On the set-up: dose 60 mg/kg, route oral. Particulars: in vivo. The method, boiled down: (§3)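 Wistar rats (150–200 g), groups of six, fasted 8 h, then given a single oral dose (60 mg kg-1 ibuprofen or molar equivalent of test compound; control received vehicle only). Sacrificed 17 h later with food and water available. Gastric mucosa examined under 4× binocular magnifier, scored 0–4 by lesion/ulcer number and size. Severity index = treated group mean score minus control mean score.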

Data set [5] relates to Gastric mucosa. The data set is described as follows: Inhibition of lipid peroxidation assessed as malondialdehyde level per 100 mg of gastric mucosa isolated from po dosed Wistar rat treated dose equivalent to 60 mg/kg equivalent to ibuprofen by UV spectrophotometry. The class given is functional. The method, boiled down: (§4)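 Rats 150–200 g, groups of six, fasted 8 h, then given a single oral dose and killed 17 h later with food and water available. Gastric mucosa scraped, 100 mg homogenised in ice-cold 1.15% KCl. SDS, pH 3.5 acetate buffer and 0.8% TBA added, heated at 95 °C for 60 min. Extracted with n-butanol/pyridine 15:1, A532 read; MDA in nmol/100 mg tissue.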

Data set [6] has as its system Rattus norvegicus. In words: Antiinflammatory activity in Wistar rat assessed as inhibition of carrageenan-induced paw odema at 20 mg/kg, po pretreated 30 mins pre-carrageenan challenge measured after 2 hrs. The class given is functional. The method, boiled down: as §1
In data set [7] the test system is Rattus norvegicus. The data set is described as follows: Antiinflammatory activity in Wistar rat assessed as inhibition of carrageenan-induced paw odema at 20 mg/kg, po pretreated 30 mins pre-carrageenan challenge measured after 3 hrs. In kind it is functional. The method, boiled down: as §1
For data set [8], the system named is Rattus norvegicus. The data set is described as follows: Antiinflammatory activity in Wistar rat assessed as inhibition of carrageenan-induced paw odema at 20 mg/kg, po pretreated 30 mins pre-carrageenan challenge measured after 4 hrs. In kind it is functional. The method, boiled down:
as §1

Data set [9] has as its system Rattus norvegicus. In words: Antiinflammatory activity in Wistar rat assessed as inhibition of carrageenan-induced paw odema at 20 mg/kg, po pretreated 30 mins pre-carrageenan challenge measured after 8 hrs. The class given is functional. The method, boiled down:
as §1

The subject of data set [10] is Mus musculus. The data set is described as follows: Analgesic activity in Swiss albino mouse assessed as inhibition of acetic acid-induced writhing response at 20 mg/kg, po pretreated 3 hrs before acetic acid challenge. The class given is functional. On the set-up: scale not given: the % may be the effect or the level left. The method, boiled down: as §2
For orientation: In writhing tests, fewer writhes than in controls are read as antinociception.

The test system of data set [11] is Rattus norvegicus. In words: Gastrointestinal toxicity in Wistar rat assessed ulcer index at 60 mg/kg, po after 17 hrs. In kind it is organism-based. On the set-up: dose 60 mg/kg, route oral. Particulars: in vivo. The method, boiled down: as §3
For data set [12], the system named is Gastric mucosa. In words: Inhibition of lipid peroxidation assessed as malondialdehyde level per 100 mg of gastric mucosa isolated from Wistar rat treated 60 mg/kg, po by UV spectrophotometry. In kind it is functional. The method, boiled down:
as §4

As usually defined, the inhibition in vivo is how much of the control response was suppressed. For `Cc1ccc(C(=O)CCc2nnc(-c3ccc([N+](=O)[O-])cc3)o2)c(C)c1`, the figures for the inhibition in vivo in [1] and in data set [2] were 40% and 69.1%, respectively. Also, the Activity turned out to be 47.2% in data set [3] and 4.42 nmol in data set [5]. Moreover, the UI in data set [4] worked out at 0.87.

Take `Cc1ccc(C(=O)CCc2nnc(Cc3ccccc3)o2)c(C)c1`: the inhibition in vivo in data set [1] was 25.3%; in data set [2] it was 50%.

In the case of `O=C(CCc1nnc(-c2ccccc2Cl)o1)c1ccccc1`, the figures for the inhibition in vivo in data set [1] and in data set [2] were 26.9% and 35.8%, respectively.

As for `O=C(CCc1nnc(-c2ccc([N+](=O)[O-])cc2)o1)c1ccccc1`, the inhibition in vivo in [1] is 40.9%; in data set [2] it was 62.7%. The Activity in [3] is given as 58.2%; in data set [5], 4.95 nmol. Moreover, the UI in [4] worked out at 0.98.

Regarding `CC(C)Cc1ccc(C(C)C(=O)O)cc1` (stereo unspecified) [IBUPROFEN], the inhibition in vivo at 20 mg/kg in data set [6] amounted to 80.9%; in data set [7] it was 90.1%; in [8] it was 65.5%; in [9], 46.7%. Further, the Activity in [10] came out at 72.5%; in data set [12] it was 7.51 nmol. In [11], this compound had a UI of 1.95.

On to `Cc1ccc(C(=O)CCc2nnc(-c3ccc([N+](=O)[O-])cc3)o2)cc1`, for which the inhibition in vivo in data set [1] stood at 52%; in [2], 60.5%. In addition, the values for the Activity in data set [3] and in data set [5] were 53.43% and 3.95 nmol, respectively. For the same compound, in [4], the UI turned out to be 0.95.

As to `Cc1ccc(C(=O)CCc2nnc(COc3ccccc3)o2)c(C)c1`, the inhibition in vivo in [1] came to 27.6%; in data set [2], 45.7%.

Turning to `COc1ccc(-c2nnc(CCC(=O)c3ccc(C)cc3C)o2)cc1OC`, the inhibition in vivo in data set [1] was determined as 58.7%; in data set [2] it was 75.3%. For the same compound, the values for the Activity in [3] and in data set [5] were 56.1% and 5.12 nmol, respectively. The UI in data set [4] was 1.12.

For `COc1ccc(-c2nnc(CCC(=O)c3ccc(C)cc3C)o2)cc1`, the inhibition in vivo in data set [1] was 62.7%; in data set [2], 88.9%. The Activity in data set [3] was determined as 66.25%; in data set [5], 3.79 nmol. The UI in data set [4] is on record as 0.65.

For the compound `O=C(CCc1nnc(-c2ccc(Cl)cc2)o1)c1ccccc1`, the inhibition in vivo in data set [1] is 42%; in data set [2], 81.5%. The Activity in data set [3] is 63%; in data set [5], 5.32 nmol. In addition, in data set [4], the UI is 1.12.

With `Cc1ccc(C(=O)CCc2nnc(Cc3ccccc3)o2)cc1`, the inhibition in vivo amounted to 24.7% in data set [1] and 51.9% in [2].

`Cc1ccc(C(=O)CCc2nnc(-c3ccccc3Cl)o2)c(C)c1`: the figures for the inhibition in vivo in data set [1] and in [2] were 33.5% and 60.5%, respectively. The Activity in data set [3] was found to be 56.8%; in [5], 4.15 nmol. For the same compound, in data set [4], the UI was 0.89.

Consider `Cc1ccc(C(=O)CCc2nnc(-c3ccccc3)o2)cc1`, for which the inhibition in vivo in data set [1] was 33.3%; in [2] it was 49.3%.

On to `Cc1ccc(C(=O)CCc2nnc(-c3ccccc3Cl)o2)cc1`, for which the inhibition in vivo turned out to be 36.2% in data set [1] and 57.3% in data set [2].

As to `Cc1ccc(C(=O)CCc2nnc(COc3ccc4ccccc4c3)o2)cc1`, the inhibition in vivo in data set [1] stood at 24.7%; in data set [2] it was 49.4%.

As for `O=C(CCc1nnc(-c2ccccc2)o1)c1ccccc1`, the inhibition in vivo in data set [1] was found to be 18.7%; in data set [2] it was 29.4%.

With `O=C(CCc1nnc(COc2ccc3ccccc3c2)o1)c1ccccc1`, the inhibition in vivo in [1] came to 29.8%; in data set [2], 51%.

Consider `Cc1ccc(C(=O)CCc2nnc(COc3cccc4ccccc34)o2)cc1`, for which the results for the inhibition in vivo in data set [1] and in [2] were 24% and 37%, respectively.

As for `Cc1ccc(C(=O)CCc2nnc(COc3ccccc3)o2)cc1`, the inhibition in vivo in data set [1] came to 25.3%; in data set [2] it was 42%.

For the compound `COc1ccc(-c2nnc(CCC(=O)c3ccc(C)cc3)o2)cc1OC`, the inhibition in vivo was found to be 53.3% in data set [1] and 72.6% in data set [2]. The Activity was 62.39% in data set [3] and 3.85 nmol in data set [5]. Moreover, the UI in [4] is given as 0.87.

On to `Cc1ccc(C(=O)CCc2nnc(-c3ccc(Cl)cc3)o2)c(C)c1`, for which the results for the inhibition in vivo in [1] and in [2] were 53.3% and 72.6%, respectively. Moreover, the Activity is listed as 60.42% in data set [3] and 3.26 nmol in [5]. The UI in [4] came out at 0.71.

Consider `Cc1ccc(C(=O)CCc2nnc(-c3ccccc3)o2)c(C)c1`, for which the figures for the inhibition in vivo in data set [1] and in data set [2] were 36% and 58%, respectively.

Consider `COc1ccc(-c2nnc(CCC(=O)c3ccc(C)cc3)o2)cc1`, for which the values for the inhibition in vivo in [1] and in data set [2] were 69.3% and 89.5%, respectively. The Activity in [3] turned out to be 69.8%; in [5], 3.15 nmol. For the same compound, the UI in data set [4] was 0.7.

For the compound `Cc1ccc(C(=O)CCc2nnc(-c3ccc(Cl)cc3)o2)cc1`, the inhibition in vivo in [1] turned out to be 62.7%; in data set [2] it was 81.5%. The figures for the Activity in [3] and in data set [5] were 58.89% and 4.25 nmol, respectively. In data set [4], the UI amounted to 0.98.
